Measurements taken from ChEMBL document CHEMBL4382240, “Discovery of novel 2,5-dihydroxyterephthalamide derivatives as multifunctional agents for the treatment of Alzheimer's disease” (Bioorg Med Chem, 2018).
pIC50: −log10 of the molar value.

What was measured:
[1] = target: Acetylcholinesterase (Electrophorus electricus, UniProt O42275); assay: Inhibition of electric eel AChE using acetylthiocholine iodide as substrate after 15 mins by Ellman's method
[2] = target: T1, Amyloid-beta precursor protein (Homo sapiens, UniProt P05067); assay: Disaggregation of self-induced preformed fibrils of human amyloid beta (1 to 42) at 25 uM after 24 hrs by Thioflavin T based fluorometric assay relative to control
T1 sequence (P05067 whole entry): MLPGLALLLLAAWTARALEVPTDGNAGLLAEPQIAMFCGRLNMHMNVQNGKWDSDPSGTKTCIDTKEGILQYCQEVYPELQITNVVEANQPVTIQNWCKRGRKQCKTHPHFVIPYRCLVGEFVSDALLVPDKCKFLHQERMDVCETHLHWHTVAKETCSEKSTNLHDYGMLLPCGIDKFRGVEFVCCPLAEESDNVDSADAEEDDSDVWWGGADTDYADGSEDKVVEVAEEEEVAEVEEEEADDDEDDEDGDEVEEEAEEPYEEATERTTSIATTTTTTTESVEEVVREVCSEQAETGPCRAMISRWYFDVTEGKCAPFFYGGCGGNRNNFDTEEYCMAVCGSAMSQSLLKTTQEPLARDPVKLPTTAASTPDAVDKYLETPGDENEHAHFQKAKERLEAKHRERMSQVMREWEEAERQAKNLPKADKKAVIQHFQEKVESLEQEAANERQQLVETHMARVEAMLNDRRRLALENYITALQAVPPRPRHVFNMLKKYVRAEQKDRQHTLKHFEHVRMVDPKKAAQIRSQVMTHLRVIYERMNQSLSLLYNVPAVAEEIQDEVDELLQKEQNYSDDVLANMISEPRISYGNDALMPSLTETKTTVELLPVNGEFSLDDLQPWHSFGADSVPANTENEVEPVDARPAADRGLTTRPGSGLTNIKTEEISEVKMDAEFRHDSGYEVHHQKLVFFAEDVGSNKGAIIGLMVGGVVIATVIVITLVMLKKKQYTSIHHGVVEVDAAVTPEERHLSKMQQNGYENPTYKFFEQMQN
Outline: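 Aβ1-42 diluted in HEPES buffer (20 mM, pH 6.6, 150 mM NaCl) and pre-aggregated 24 h at 37 °C. Compound (25 µM) then added for another 24 h at 37 °C on a sealed plate. Remaining fibrils read by ThT fluorescence in glycine-NaOH, pH 8.5. Triplicate; three independent experiments.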

[3] = Disaggregation of Cu2+ induced preformed fibrils of human amyloid beta (1 to 42) at 25 uM after 24 hrs by Thioflavin T based fluorometric assay relative to control
Outline: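 Aβ1-42 (25 µM) with Cu2+ (25 µM) in HEPES buffer pre-aggregated 24 h at 37 °C. Compound (25 µM) then added for a further 24 h at 37 °C. Fibril content measured by ThT fluorescence (glycine-NaOH, pH 8.5). Triplicate; three independent experiments.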

[4] = target: Butyrylcholinesterase (Rattus norvegicus, UniProt Q9JKC1); assay: Inhibition of rat serum BuChE using butyrylthiocholine iodide as substrate after 15 mins by Ellman's method; format: ADME
Sequence of Butyrylcholinesterase (Q9JKC1 whole entry): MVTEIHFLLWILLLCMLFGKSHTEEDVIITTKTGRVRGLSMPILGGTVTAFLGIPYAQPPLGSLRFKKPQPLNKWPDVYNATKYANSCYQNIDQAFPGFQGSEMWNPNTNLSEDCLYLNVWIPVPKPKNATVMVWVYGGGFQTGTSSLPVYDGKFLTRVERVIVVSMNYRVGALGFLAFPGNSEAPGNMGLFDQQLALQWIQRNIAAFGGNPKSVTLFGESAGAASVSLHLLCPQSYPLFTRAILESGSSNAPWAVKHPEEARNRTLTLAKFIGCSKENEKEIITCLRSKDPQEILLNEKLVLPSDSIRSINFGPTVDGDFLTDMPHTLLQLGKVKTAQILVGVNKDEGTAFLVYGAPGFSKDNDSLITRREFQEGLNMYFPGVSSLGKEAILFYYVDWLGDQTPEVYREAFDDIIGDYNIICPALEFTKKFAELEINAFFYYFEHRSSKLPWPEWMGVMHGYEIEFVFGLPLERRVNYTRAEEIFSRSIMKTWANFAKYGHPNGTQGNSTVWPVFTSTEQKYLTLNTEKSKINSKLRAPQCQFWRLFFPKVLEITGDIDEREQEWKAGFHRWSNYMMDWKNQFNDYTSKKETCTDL

[5] = target: T1, Amyloid-beta precursor protein; assay: Inhibition of human amyloid beta (1 to 42) self-induced aggregation at 25 uM after 24 hrs by Thioflavin T based fluorometric assay relative to control
Outline: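 Aβ1-42 (25 µM final) incubated with compound (25 µM final) in 50 mM phosphate buffer, pH 7.4, for 24 h at 37 °C under a sealing film. ThT (5 µM) in 50 mM glycine-NaOH, pH 8.5, then added and fluorescence measured. Triplicate; mean ± SD of three independent experiments.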

[6] = target: T2, Acetylcholinesterase (Rattus norvegicus, UniProt P37136); assay: Inhibition of rat cortex AChE using acetylthiocholine iodide as substrate after 15 mins by Ellman's method
T2 sequence (P37136 whole entry): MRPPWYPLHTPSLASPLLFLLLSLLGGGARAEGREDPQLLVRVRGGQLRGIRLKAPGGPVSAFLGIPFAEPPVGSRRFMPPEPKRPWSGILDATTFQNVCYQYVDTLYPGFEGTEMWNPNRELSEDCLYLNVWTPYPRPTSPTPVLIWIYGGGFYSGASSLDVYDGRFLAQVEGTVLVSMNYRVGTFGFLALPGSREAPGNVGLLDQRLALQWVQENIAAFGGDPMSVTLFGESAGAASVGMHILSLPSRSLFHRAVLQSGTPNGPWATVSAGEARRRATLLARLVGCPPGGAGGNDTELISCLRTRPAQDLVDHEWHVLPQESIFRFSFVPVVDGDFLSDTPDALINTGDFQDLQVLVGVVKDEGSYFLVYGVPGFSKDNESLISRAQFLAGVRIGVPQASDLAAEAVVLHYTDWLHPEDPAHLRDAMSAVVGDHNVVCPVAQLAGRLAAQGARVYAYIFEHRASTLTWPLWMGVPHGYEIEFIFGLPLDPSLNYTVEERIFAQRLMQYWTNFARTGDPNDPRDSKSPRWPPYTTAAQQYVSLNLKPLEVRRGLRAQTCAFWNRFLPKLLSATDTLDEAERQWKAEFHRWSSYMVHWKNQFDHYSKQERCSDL

[7] = target: T1, Amyloid-beta precursor protein; assay: Inhibition of human amyloid beta (1 to 42) self-induced aggregation after 24 hrs by Thioflavin T based fluorometric assay
Outline: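 Self-induced Aβ1-42 aggregation (25 µM peptide) in phosphate buffer, pH 7.4, for 24 h at 37 °C with varying compound concentrations. Aggregation read by ThT fluorescence (5 µM ThT, glycine-NaOH pH 8.5).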

[8] = Antioxidant activity assessed as trolox equivalent of APPH-induced radical scavenging activity at 5 uM preincubated for 15 mins followed by AAPH addition measured every minute for 90 mins by ORAC fluorescein assay; format: functional
Outline: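 ORAC-FL in 75 mM phosphate buffer, pH 7.4. Fluorescein (150 nM final) and sample (tested at 1–10 µM) incubated 15 min at 37 °C. AAPH (12 mM final) then added, and fluorescence (ex 485/em 535 nm) read every minute for 90 min. Trolox standard 1–8 µM; result expressed as µM Trolox equivalent per µM compound. Duplicate wells; three independent experiments.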

[9] = Inhibition of Cu2+ induced human amyloid beta (1 to 42) aggregation at 25 uM after 24 hrs by Thioflavin T based fluorometric assay relative to control
Outline: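 Aβ1-42 (25 µM) and Cu2+ (25 µM) in HEPES buffer (20 mM, pH 6.6, 150 mM NaCl), with or without compound (25 µM final), incubated 24 h at 37 °C. ThT (5 µM) in glycine-NaOH, pH 8.5, added and fluorescence read. Triplicate; three independent experiments.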

[10] = Anti-inflammatory activity in […] cells assessed as inhibition of LPS-stimulated TNFalpha release at 2.5 uM preincubated for 30 mins followed by LPS stimulation and measured after 24 hrs by ELISA relative to control; format: functional; details: BV-2
Outline: (§1)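 Confluent BV-2 cells in DMEM preincubated 30 min with compound, tested over 0.5–10 µM, then stimulated with LPS (1.0 µg/mL) for 24 h. Released TNF-α measured by ELISA following kit instructions. Triplicate wells; mean ± SD of three independent experiments.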

[11] = Anti-inflammatory activity in […] cells assessed as inhibition of LPS-stimulated NO release at 10 uM preincubated for 30 mins followed by LPS stimulation and measured after 24 hrs by Griess reagent based assay relative to control; format: functional; details: BV-2
Outline: (§2)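 BV-2 cells cultured 24 h in DMEM (10% FBS, glutamine, pyruvate, pen/strep) at 37 °C, 5% CO2. Compound (DMSO stock diluted in PBS) added 30 min before LPS (1.0 µg/mL), then 24 h. Nitrite in supernatant measured by Griess reagent for 10 min at room temperature, A540, against a NaNO2 standard curve. Triplicate wells; mean ± SD of three independent experiments.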

[12] = Cytotoxicity against […] cells assessed as decrease in cell viability up to 10 uM preincubated for 30 mins followed by LPS stimulation and measured after 24 hrs by MTT assay; format: cell-based
Outline: (§3)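 BV-2 cells grown 24 h, then treated with compound (0.5, 2.5, 10.0 µM) for 30 min, with or without LPS (1.0 µg/mL), for a further 24 h. MTT (5 mg/mL) added for 4 h, formazan dissolved in DMSO, A490 read. Viability given as percent of untreated cells. Triplicate wells; three independent experiments.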

[13] = Anti-inflammatory activity in […] cells assessed as inhibition of LPS-stimulated NO release at 2.5 uM preincubated for 30 mins followed by LPS stimulation and measured after 24 hrs by Griess reagent based assay relative to control; format: functional; details: BV-2; outline: as §2
[14] = Cytotoxicity against […] cells assessed as decrease in cell viability up to 10 uM measured after 24 hrs by MTT assay; format: cell-based; outline: as §3
[15] = Anti-inflammatory activity in […] cells assessed as inhibition of LPS-stimulated TNFalpha release at 10 uM preincubated for 30 mins followed by LPS stimulation and measured after 24 hrs by ELISA relative to control; format: functional; details: BV-2; outline: as §1

Sequence of Acetylcholinesterase (Electrophorus electricus, UniProt O42275) (O42275 whole entry): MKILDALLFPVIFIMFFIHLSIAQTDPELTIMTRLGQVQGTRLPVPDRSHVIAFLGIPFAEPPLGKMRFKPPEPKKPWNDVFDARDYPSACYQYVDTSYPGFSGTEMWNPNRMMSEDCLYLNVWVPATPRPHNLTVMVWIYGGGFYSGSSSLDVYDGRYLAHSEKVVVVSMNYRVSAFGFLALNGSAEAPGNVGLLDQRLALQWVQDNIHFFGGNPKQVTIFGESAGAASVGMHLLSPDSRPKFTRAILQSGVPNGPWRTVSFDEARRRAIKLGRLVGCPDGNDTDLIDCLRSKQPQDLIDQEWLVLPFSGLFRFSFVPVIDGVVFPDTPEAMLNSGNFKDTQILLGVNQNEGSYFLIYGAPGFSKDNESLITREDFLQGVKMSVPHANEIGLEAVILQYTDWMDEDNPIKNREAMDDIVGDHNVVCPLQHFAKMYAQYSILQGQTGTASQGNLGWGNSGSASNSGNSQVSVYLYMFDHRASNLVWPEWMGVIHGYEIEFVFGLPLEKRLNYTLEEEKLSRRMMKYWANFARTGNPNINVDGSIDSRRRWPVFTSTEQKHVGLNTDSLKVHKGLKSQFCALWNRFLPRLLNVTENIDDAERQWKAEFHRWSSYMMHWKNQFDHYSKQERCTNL

| Compound | pIC50 [1] | Activity [2] [%] | Activity [3] [%] | pIC50 [4] | inhibition [5] [%] | pIC50 [6] | pIC50 [7] | Activity [8] [equiv] | inhibition [9] [%] | inhibition at 2.5 µM [10] [%] | inhibition at 10 µM [11] [%] | Activity [12] | inhibition at 2.5 µM [13] [%] | Activity [14] | inhibition at 10 µM [15] [%] |
| --- | --- | --- | --- | --- | --- | --- | --- | --- | --- | --- | --- | --- | --- | --- | --- |
| CCN(CCCCNC(=O)c1cc(O)c(C(=O)NCCCCN(CC)Cc2ccccc2)cc1O)Cc1ccccc1 | 4.85 | 81.1 | 80 | < 4.00 | 88 | 5.39 | 5.41 | 0.93 | 84.1 |  |  |  |  |  |  |
| COc1ccccc1CN(C)CCCCCCNC(=O)c1cc(O)c(C(=O)NCCCCCCN(C)Cc2ccccc2OC)cc1O | 5.21 | 76.3 | 89.8 | 4.39 | 99.7 | 4.97 | 5.64 | 0.62 | 85.3 |  |  |  |  |  |  |
| CCN(CCCCNC(=O)c1cc(O)c(C(=O)NCCCCN(CC)Cc2ccccc2N(C)C)cc1O)Cc1ccccc1N(C)C | 4.97 | 64.4 | 83.3 | < 4.00 | 99.7 | 5.38 | 5.43 | 1.16 | 69.4 |  |  |  |  |  |  |
| CCOC(=O)c1cc(O)c(C(=O)OCC)cc1O | < 4.00 |  |  | < 4.00 | 6.5 | < 4.00 |  | 0.96 | 30.7 |  |  |  |  |  |  |
| CCN(CCCCCCNC(=O)c1cc(O)c(C(=O)NCCCCCCN(CC)Cc2ccccc2)cc1O)Cc1ccccc1 | 4.64 | 83.5 | 82.3 | 4.33 | 91.4 | 5.34 | 5.55 | 1.27 | 74.3 |  |  |  |  |  |  |
| COc1ccccc1CN(C)CCCNC(=O)c1cc(O)c(C(=O)NCCCN(C)Cc2ccccc2OC)cc1O | 4.40 | 70.1 | 73.5 | 4.76 | 93.5 | 5.04 | 5.44 | 1.37 | 70.4 |  |  |  |  |  |  |
| CCN(CCCCNC(=O)c1cc(O)c(C(=O)NCCCCN(CC)Cc2ccc(N(C)C)cc2)cc1O)Cc1ccc(N(C)C)cc1 | 4.32 | 60.4 | 84.7 | < 4.00 | 99.9 | 4.56 | 5.50 | 3.23 | 82.5 |  |  |  |  |  |  |
| CC(C(=O)O)c1ccc(-c2ccccc2)c(F)c1 (stereo not given) [FLURBIPROFEN] |  |  |  |  |  |  |  |  |  | 9.6 | 23 | Non-Toxic | 11.8 | Non-Toxic | 30.3 |
| O=C(O)c1cc(O)c(C(=O)O)cc1O | < 4.00 |  |  | < 4.00 | 4.7 | < 4.00 |  | 4.7 | 8.1 | 5.9 | 12.5 | Non-Toxic | 8.3 | Non-Toxic | 18.2 |
| CN(CCCCCCNC(=O)c1cc(O)c(C(=O)NCCCCCCN(C)Cc2ccccc2)cc1O)Cc1ccccc1 | 4.88 | 80.9 | 89.3 | 4.38 | 99.8 | 5.25 | 5.63 | 1.01 | 89.1 |  |  |  |  |  |  |
| COc1cc(/C=C/C(=O)CC(=O)/C=C/c2ccc(O)c(OC)c2)ccc1O |  |  | 54.7 |  |  |  |  |  | 66 |  |  |  |  |  |  |
| CCN(CCCNC(=O)c1cc(O)c(C(=O)NCCCN(CC)Cc2ccccc2)cc1O)Cc1ccccc1 | 4.57 | 62.7 | 70.6 | < 4.00 | 81 | 5.11 | 5.38 | 0.95 | 57.6 |  |  |  |  |  |  |
| CN(CCCCNC(=O)c1cc(O)c(C(=O)NCCCCN(C)Cc2ccccc2)cc1O)Cc1ccccc1 | 4.90 | 67.7 | 77.9 | < 4.00 | 90 | 5.28 | 5.45 | 1.52 | 77.6 |  |  |  |  |  |  |
| CN(CCCNC(=O)c1cc(O)c(C(=O)NCCCN(C)Cc2ccccc2)cc1O)Cc1ccccc1 | 4.85 | 68.5 | 71.3 | < 4.00 | 85 | 4.95 | 5.40 | 1.21 | 81.2 |  |  |  |  |  |  |
| O=C(NCCCCN1CCOc2ccccc2C1)c1cc(O)c(C(=O)NCCCCN2CCOc3ccccc3C2)cc1O | 4.19 | 67.4 | 85.3 | < 4.00 | 71.6 | 4.51 | 5.26 | 1.02 | 74 |  |  |  |  |  |  |
